Usually IC50 stands for the concentration that gives 50% inhibition.

Calls of active or inactive are those of the source. No cut-off for these calls is given here.

The subject of the first assay is Raji. Nature of the assay: Antiproliferative activity against human Raji cells at 40 uM after 72 hrs by MTT assay relative to control.
Settings: not given
Format: functional. In short, it runs like this:
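Raji cells were exposed to the compound over a range of concentrations and treatment times, with the MTT-based viability read-out taken up to 72 h. The 40 μM, 72 h point is expressed as viability relative to control.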
The compound `C=CC(=O)Nc1ccc(-c2nc(Cl)cc(Nc3ccc(C(=O)Nc4cccc(C)c4)cc3)n2)cc1` returned an Activity of 90%.

The target in another assay is Tyrosine-protein kinase BTK (Homo sapiens) (UniProt Q06187). Nature of the assay: Inhibition of BTK in human Ramos cells assessed as reduction in PLCgamma-2 phosphorylation at Try1217 residue at 100 to 9000 nM after 24 hrs by Western blot analysis. In kind it is cell-based.
Tyrosine-protein kinase BTK (Homo sapiens), sequence (Q06187 whole entry): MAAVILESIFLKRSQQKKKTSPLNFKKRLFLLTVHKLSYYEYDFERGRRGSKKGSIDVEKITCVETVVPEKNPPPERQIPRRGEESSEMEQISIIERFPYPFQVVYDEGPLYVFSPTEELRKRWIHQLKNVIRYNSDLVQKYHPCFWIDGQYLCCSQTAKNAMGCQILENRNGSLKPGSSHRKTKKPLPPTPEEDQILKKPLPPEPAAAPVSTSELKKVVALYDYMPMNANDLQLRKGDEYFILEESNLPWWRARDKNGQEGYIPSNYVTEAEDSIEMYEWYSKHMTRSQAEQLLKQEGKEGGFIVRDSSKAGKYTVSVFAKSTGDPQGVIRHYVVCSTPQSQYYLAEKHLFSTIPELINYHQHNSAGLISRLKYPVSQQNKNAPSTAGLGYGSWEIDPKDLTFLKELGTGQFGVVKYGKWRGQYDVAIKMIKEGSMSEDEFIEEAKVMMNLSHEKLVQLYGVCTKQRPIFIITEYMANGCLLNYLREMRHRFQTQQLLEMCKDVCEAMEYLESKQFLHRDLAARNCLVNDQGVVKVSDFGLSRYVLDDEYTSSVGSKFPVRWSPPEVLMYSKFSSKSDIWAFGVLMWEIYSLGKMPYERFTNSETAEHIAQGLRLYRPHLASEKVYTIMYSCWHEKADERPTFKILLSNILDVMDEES
Settings: not given
With `C=CC(=O)Nc1ccc(-c2nc(Cl)cc(Nc3ccc(C(=O)Nc4cccc(C)c4)cc3)n2)cc1`, the inhibition entry was “Active”.

The next assay shares this target. Briefly: Inhibition of BTK phosphorylation at Tyr223 residue in human Ramos cells at 100 to 9000 nM after 24 hrs by Western blot analysis. In kind it is cell-based.
Settings: not given
`C=CC(=O)Nc1ccc(-c2nc(Cl)cc(Nc3ccc(C(=O)Nc4cccc(C)c4)cc3)n2)cc1`: the inhibition entry is “Active”.

A further assay relates to Ramos. Briefly: Cell cycle arrest in human Ramos cells assessed as apoptotic cells at 5 uM after 48 hrs by propidium iodide staining-based flow cytometric analysis (reference value: 5.03%). In kind it is functional.
Settings: not given
For orientation: In flow cytometry, cells or beads pass a laser one at a time.
Turning to `C=CC(=O)N1CCC[C@@H](n2nc(-c3ccc(Oc4ccccc4)cc3)c3c(N)ncnc32)C1` [IBRUTINIB], the Activity is listed as 4.33%.

As to `C=CC(=O)Nc1ccc(-c2nc(Cl)cc(Nc3ccc(C(=O)Nc4cccc(C)c4)cc3)n2)cc1`, the Activity is given as 13.91%.

A further assay relates to Ramos. Briefly: Induction of apoptosis in human Ramos cells assessed as early apoptotic cells at 5 uM after 48 hrs by propidium iodide staining-based flow cytometric analysis (reference value: 1.08%). In kind it is functional.
Settings: not given
As to `C=CC(=O)N1CCC[C@@H](n2nc(-c3ccc(Oc4ccccc4)cc3)c3c(N)ncnc32)C1` [IBRUTINIB], the Activity stood at 5.12%.

As to `C=CC(=O)Nc1ccc(-c2nc(Cl)cc(Nc3ccc(C(=O)Nc4cccc(C)c4)cc3)n2)cc1`, the Activity is on record as 25.8%.

Another assay concerns Ramos. Briefly: Induction of apoptosis in human Ramos cells assessed as late apoptotic cells at 5 uM after 48 hrs by propidium iodide staining-based flow cytometric analysis (reference value: 0.98%).
Settings: not given
In kind it is functional.
Regarding `C=CC(=O)N1CCC[C@@H](n2nc(-c3ccc(Oc4ccccc4)cc3)c3c(N)ncnc32)C1` [IBRUTINIB], the Activity is on record as 2.71%.

Regarding `C=CC(=O)Nc1ccc(-c2nc(Cl)cc(Nc3ccc(C(=O)Nc4cccc(C)c4)cc3)n2)cc1`, the Activity is 12.7%.

The test system of the next assay is HL-60. Briefly: Antiproliferative activity against human HL60 cells after 48 hrs by MTT assay. Format: functional, cell-based. Conditions: HL-60, 48 h. Summed up:
(§1)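 Cell proliferation read by MTT in three […] (HL60, Raji, Ramos), all said to over-express BTK. IC50 values were determined for each line.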
Background: Formazan colour is commonly taken as a measure of viable cells.
For `C=CC(=O)Nc1ccc(-c2nc(Cl)cc(Nc3ccc(C(=O)N(C)C)cc3)n2)cc1`, the IC50 was greater than 50 µM.

In turn, `C=CC(=O)Nc1ccc(-c2nc(Cl)cc(Nc3ccc(C(=O)N4CCOCC4)cc3)n2)cc1` yielded an IC50 of 5.94 µM.

With `C=CC(=O)N1CCC[C@@H](n2nc(-c3ccc(Oc4ccccc4)cc3)c3c(N)ncnc32)C1` [IBRUTINIB], the IC50 is 3.57 µM.

`C=CC(=O)Nc1ccc(-c2nc(Cl)cc(Nc3ccc(C(=O)N(CC)CC)cc3)n2)cc1` yielded an IC50 of 9.34 µM.

On to `C=CC(=O)Nc1ccc(-c2nc(Cl)cc(Nc3ccc(C(=O)Nc4cc(C)ccc4C)cc3)n2)cc1`, for which the IC50 was 14.9 µM.

In turn, `C=CC(=O)Nc1ccc(-c2nc(Cl)cc(Nc3ccc(C(=O)N4CCCC4)cc3)n2)cc1` had an IC50 of 15.8 µM.

Take `C=CC(=O)Nc1ccc(-c2nc(Cl)cc(Nc3ccc(C(=O)Nc4cccc(C)c4)cc3)n2)cc1`: the IC50 worked out at 3.66 µM.

As to `C=CC(=O)Nc1ccc(-c2nc(Cl)cc(Nc3ccc(C(=O)Nc4cc(C(F)(F)F)cc(C(F)(F)F)c4)cc3)n2)cc1`, half-maximal inhibition (IC50) was put at 4.79 µM.

A further assay relates to Raji. Nature of the assay: Antiproliferative activity against human Raji cells at 5 uM by MTT assay. The following applies: TDE = time-dependent effect. In kind it is functional, cell-based. In short, it runs like this: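 Raji cells, proliferation by MTT; viability followed over treatment time at 5 μM.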
Turning to `C=CC(=O)N1CCC[C@@H](n2nc(-c3ccc(Oc4ccccc4)cc3)c3c(N)ncnc32)C1` [IBRUTINIB], the Activity entry is “Tde”.

Take `C=CC(=O)Nc1ccc(-c2nc(Cl)cc(Nc3ccc(C(=O)Nc4cccc(C)c4)cc3)n2)cc1`: the Activity entry is “Tde”.

Another assay has as its system Raji. Briefly: Antiproliferative activity against human Raji cells after 48 hrs by MTT assay. Format: functional, cell-based.
Settings: not given
Summed up: as §1
As for `C=CC(=O)Nc1ccc(-c2nc(Cl)cc(Nc3ccc(C(=O)N(C)C)cc3)n2)cc1`, half-maximal inhibition (IC50) was put at 42.9 µM.

For `C=CC(=O)Nc1ccc(-c2nc(Cl)cc(Nc3ccc(C(=O)N4CCOCC4)cc3)n2)cc1`, the IC50 was 14.7 µM.

Take `C=CC(=O)N1CCC[C@@H](n2nc(-c3ccc(Oc4ccccc4)cc3)c3c(N)ncnc32)C1` [IBRUTINIB]: half-maximal inhibition (IC50) was put at 14.5 µM.

The compound `C=CC(=O)Nc1ccc(-c2nc(Cl)cc(Nc3ccc(C(=O)N(CC)CC)cc3)n2)cc1` had an IC50 of 12.5 µM.

`C=CC(=O)Nc1ccc(-c2nc(Cl)cc(Nc3ccc(C(=O)Nc4cc(C)ccc4C)cc3)n2)cc1` came in with an IC50 of 20.9 µM.

`C=CC(=O)Nc1ccc(-c2nc(Cl)cc(Nc3ccc(C(=O)N4CCCC4)cc3)n2)cc1` showed an IC50 of 19.2 µM.

Compound `C=CC(=O)Nc1ccc(-c2nc(Cl)cc(Nc3ccc(C(=O)Nc4cccc(C)c4)cc3)n2)cc1` returned an IC50 of 6.98 µM.

Consider `C=CC(=O)Nc1ccc(-c2nc(Cl)cc(Nc3ccc(C(=O)Nc4cc(C(F)(F)F)cc(C(F)(F)F)c4)cc3)n2)cc1`, for which the concentration for half-maximal inhibition (IC50) turned out to be 9.36 µM.

For the next assay, the system named is Ramos. Nature of the assay: Induction of apoptosis in human Ramos cells assessed as viable cells at 5 uM after 48 hrs by propidium iodide staining-based flow cytometric analysis (reference value: 96.83%). Format: functional. Conditions: read-out: Activity.
Consider `C=CC(=O)N1CCC[C@@H](n2nc(-c3ccc(Oc4ccccc4)cc3)c3c(N)ncnc32)C1` [IBRUTINIB], for which the viability at 5 µM came to 91.8%.

`C=CC(=O)Nc1ccc(-c2nc(Cl)cc(Nc3ccc(C(=O)Nc4cccc(C)c4)cc3)n2)cc1`: the viability at 5 µM was found to be 61.3%.

In another assay the test system is Ramos. Nature of the assay: Antiproliferative activity against human Ramos cells after 48 hrs by MTT assay.
Settings: not given
In kind it is functional, cell-based. Summed up:
as §1
In the case of `C=CC(=O)Nc1ccc(-c2nc(Cl)cc(Nc3ccc(C(=O)N(C)C)cc3)n2)cc1`, the IC50 is greater than 50 µM.

Take `C=CC(=O)Nc1ccc(-c2nc(Cl)cc(Nc3ccc(C(=O)N4CCOCC4)cc3)n2)cc1`: 7.24 µM corresponded to half-maximal inhibition (IC50).

`C=CC(=O)N1CCC[C@@H](n2nc(-c3ccc(Oc4ccccc4)cc3)c3c(N)ncnc32)C1` [IBRUTINIB] registered a 50% inhibitory concentration (IC50) of 2.31 µM.

For `C=CC(=O)Nc1ccc(-c2nc(Cl)cc(Nc3ccc(C(=O)N(CC)CC)cc3)n2)cc1`, the IC50 was found to be 11.2 µM.

Turning to `C=CC(=O)Nc1ccc(-c2nc(Cl)cc(Nc3ccc(C(=O)Nc4cc(C)ccc4C)cc3)n2)cc1`, half-maximal inhibition (IC50) required 16.8 µM.

Compound `C=CC(=O)Nc1ccc(-c2nc(Cl)cc(Nc3ccc(C(=O)N4CCCC4)cc3)n2)cc1` gave an IC50 of 10.4 µM.

`C=CC(=O)Nc1ccc(-c2nc(Cl)cc(Nc3ccc(C(=O)Nc4cccc(C)c4)cc3)n2)cc1`: the IC50 came out at 5.39 µM.

As to `C=CC(=O)Nc1ccc(-c2nc(Cl)cc(Nc3ccc(C(=O)Nc4cc(C(F)(F)F)cc(C(F)(F)F)c4)cc3)n2)cc1`, the IC50 came to 6.18 µM.

A further assay concerns Ramos. Nature of the assay: Cell cycle arrest in human Ramos cells assessed as accumulation of cells at G2/M phase at 5 uM after 48 hrs by propidium iodide staining-based flow cytometric analysis (reference value: 4.26%). In kind it is functional.
Settings: not given
Summed up: (§2)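 Ramos cells incubated 48 h with 5 μM test agent, DMSO as blank control; DNA content by flow cytometry gives the share of cells in each cell-cycle phase.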
On to `C=CC(=O)N1CCC[C@@H](n2nc(-c3ccc(Oc4ccccc4)cc3)c3c(N)ncnc32)C1` [IBRUTINIB], for which the Activity is 4.26%.

For the compound `C=CC(=O)Nc1ccc(-c2nc(Cl)cc(Nc3ccc(C(=O)Nc4cccc(C)c4)cc3)n2)cc1`, the Activity is reported as 4.21%.

The subject of a further assay is Ramos. Briefly: Cell cycle arrest in human Ramos cells assessed as accumulation of cells at S phase at 5 uM after 48 hrs by propidium iodide staining-based flow cytometric analysis (reference value: 71.08%). Format: functional.
Settings: not given
In short, it runs like this: as §2
Take `C=CC(=O)N1CCC[C@@H](n2nc(-c3ccc(Oc4ccccc4)cc3)c3c(N)ncnc32)C1` [IBRUTINIB]: the Activity was 65.18%.

With `C=CC(=O)Nc1ccc(-c2nc(Cl)cc(Nc3ccc(C(=O)Nc4cccc(C)c4)cc3)n2)cc1`, the Activity is reported as 59.51%.

In the next assay the test system is Ramos. Nature of the assay: Induction of apoptosis in human Ramos cells assessed as necrotic cells at 5 uM after 48 hrs by propidium iodide staining-based flow cytometric analysis (reference value: 1.11%).
Settings: not given
Format: functional.
`C=CC(=O)N1CCC[C@@H](n2nc(-c3ccc(Oc4ccccc4)cc3)c3c(N)ncnc32)C1` [IBRUTINIB]: the Activity stood at 0.37%.

In the case of `C=CC(=O)Nc1ccc(-c2nc(Cl)cc(Nc3ccc(C(=O)Nc4cccc(C)c4)cc3)n2)cc1`, the Activity was found to be 0.23%.

In a further assay the test system is Ramos. Briefly: Cell cycle arrest in human Ramos cells assessed as accumulation of cells at G0/G1 phase at 5 uM after 48 hrs by propidium iodide staining-based flow cytometric analysis (reference value: 24.65%). Format: functional.
Settings: not given
In short, it runs like this: as §2
As for `C=CC(=O)N1CCC[C@@H](n2nc(-c3ccc(Oc4ccccc4)cc3)c3c(N)ncnc32)C1` [IBRUTINIB], the Activity is listed as 30.5%.

In the case of `C=CC(=O)Nc1ccc(-c2nc(Cl)cc(Nc3ccc(C(=O)Nc4cccc(C)c4)cc3)n2)cc1`, the Activity worked out at 36.27%.

Source of the values: ChEMBL document CHEMBL4368870, “Design, synthesis and biological evaluation of novel 2-phenyl pyrimidine derivatives as potent Bruton's tyrosine kinase (BTK) inhibitors” (Medchemcomm, 2019).
